In ChEMBL document CHEMBL5032518, “Discovery of a cryptic site at the interface 2 of TEAD - Towards a new family of YAP/TAZ-TEAD inhibitors” (Eur J Med Chem, 2021):
One block for each compound: values may come before it. Active and inactive are the calls of the source. The calls are words filed in the database; no cut-off is given here.

Experiments:
HEK293T = experiment: Inhibition of TEAD (unknown origin) transfected in HEK293T cells assessed as inhibition of TEAD transcriptional activity at 10 uM measured after 16 hrs by luciferase reporter gene assay; type: cell-based; details: Homo sapiens
How it was run: (§1)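 HEK293T cells transfected with a TEAD luciferase reporter (8xGTIIC-Luciferase) and treated at 10 µM for 16 h. References were dasatinib at 100 nM and MGH-CP1 at 10 µM. β-Galactosidase activity used both to normalize luciferase and to estimate cytotoxicity; viability also checked visually. At least three independent experiments in biological triplicate; Kruskal-Wallis tests.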

[1] = molecular target: T1, Transcriptional enhancer factor TEF-4 (Homo sapiens, UniProt Q15562); experiment: Binding affinity to eGFP-fused human TEAD2 (217 to 447 residues) expressed in CHO-K1 cells by microscale thermophoresis analysis
How it was run: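 MST on GFP-labeled hTEAD2_217-447 in CHO-K1 cell lysate, MST power 40%. hYAP_50-102 used as control binder. Kd determined; triplicate runs on three independent cell cultures, mean ± SD.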

HEK-293T = experiment: Cytotoxicity against human HEK293T cells transfected with TEAD assessed as reduction of beta-galactosidase activity at 10 uM measured after 16 hrs by luciferase reporter gene assay; type: cell-based; how it was run: as §1
[2] = Inhibition of TEAD4/Yap1 (unknown origin) interaction measured after 24 hrs by fluorescence polarization assay; set-up: species or system Homo sapiens
[3] = molecular target: T1, Transcriptional enhancer factor TEF-4; experiment: Binding affinity to external surface of N-terminal His6-tagged human TEAD2 (217 to 447 residues) expressed in Escherichia coli BL21(DE3) assessed as melting temperature by Nano Differential scanning fluorometry
How it was run: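 Thermal stability of hTEAD2_217-447 measured by NanoDSF, which reads intrinsic aromatic-residue fluorescence, with and without ligand.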

[4] = Inhibition of TEAD (unknown origin) transfected in HEK293T cells assessed as inhibition of TEAD transcriptional activity measured after 24 hrs by luciferase reporter gene assay; type: cell-based; details: Homo sapiens, HEK-293T
MDA-MB-231 [5] = experiment: Inhibition of YAP/TAZ-TEAD interaction in human MDA-MB-231 cells assessed as reduction in CTGF mRNA expression at 10 uM measured after 24 hrs by qRT-PCR analysis; type: cell-based
How it was run: (§2)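 MDA-MB-231 cells exposed to 10 µM for 24 h, with DMSO and dasatinib (100 nM) as controls. Total RNA purified, integrity checked on agarose gel. RT-qPCR with gene-specific primers; relative expression by 2^-ΔΔCt normalized to MAN2B1. At least triplicates; Kruskal-Wallis tests.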

HeLa [6] = experiment: Inhibition of YAP/TAZ-TEAD interaction in human HeLa cells assessed as reduction in Cyr61 protein expression at 10 uM measured after 48 hrs by western blot analysis; type: cell-based
SH-SY5Y [7] = experiment: Effect on AXL protein expression in human SH-SY5Y cells lacking YAP/TAZ expression at 10 uM measured after 48 hrs by western blot analysis; type: functional, cell-based
MDA-MB-231 [8] = experiment: Inhibition of YAP/TAZ-TEAD interaction in human MDA-MB-231 cells assessed as reduction in AXL protein expression at 10 uM measured after 48 hrs by western blot analysis; type: cell-based
How it was run: (§3)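 MDA-MB-231 cells grown in DMEM with 0.2% heat-inactivated FBS and 2 mM L-glutamine, and exposed to 10 µM for 48 h, with dasatinib at 100 nM as control. Total extracts prepared in RIPA-based buffer with protease/phosphatase inhibitors, then Western blot. At least three independent experiments in biological triplicate.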

SH-SY5Y [9] = experiment: Effect on Survivin protein expression in human SH-SY5Y cells lacking YAP/TAZ expression at 10 uM measured after 48 hrs by western blot analysis; type: functional, cell-based
[10] = Inhibition of TEAD (unknown origin) transfected in HEK293T cells assessed as inhibition of TEAD transcriptional activity measured after 16 hrs by luciferase reporter gene assay; type: cell-based; details: Homo sapiens, HEK-293T
How it was run: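 HEK293T cells transfected with the 8xGTIIC-Luciferase TEAD reporter. Dose-response curves used to derive IC50, with luciferase normalized to β-galactosidase.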

MDA-MB-231 [11] = experiment: Inhibition of YAP/TAZ-TEAD interaction in human MDA-MB-231 cells assessed as reduction in AXL mRNA expression at 10 uM measured after 24 hrs by qRT-PCR analysis; type: cell-based; how it was run: as §2
HeLa [12] = experiment: Inhibition of YAP/TAZ-TEAD interaction in human HeLa cells assessed as reduction in AXL protein expression at 10 uM measured after 48 hrs by western blot analysis; type: cell-based
SH-SY5Y [13] = experiment: Effect on AXL mRNA expression in human SH-SY5Y cells lacking YAP/TAZ expression at 10 uM measured after 24 hrs by qRT-PCR analysis; type: functional, cell-based
MDA-MB-231 [14] = experiment: Antiproliferative activity against human MDA-MB-231 cells assessed as reduction in cell proliferation at 10 uM measured after 48 hrs by IncuCyte live-cell imaging assay; type: functional
How it was run: (§4)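 MDA-MB-231 cells plated in triplicate at low density (2.5 × 10³ cells/well) in low serum (0.2%). Test agent added at several concentrations 24 h after plating. Cell number tracked by live-cell imaging every 3 h for up to 72 h; independent triplicates, mean ± SD, n = 3.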

MDA-MB-231 [15] = experiment: Antiproliferative activity against human MDA-MB-231 cells assessed as reduction in cell proliferation at 5 uM measured after 48 hrs by IncuCyte live-cell imaging assay; type: functional; how it was run: as §4
HeLa [16] = experiment: Inhibition of YAP/TAZ-TEAD interaction in human HeLa cells assessed as reduction in CTGF mRNA expression at 10 uM measured after 24 hrs by qRT-PCR analysis; type: cell-based
HeLa [17] = experiment: Inhibition of YAP/TAZ-TEAD interaction in human HeLa cells assessed as reduction in Survivin protein expression at 10 uM measured after 48 hrs by western blot analysis; type: cell-based
HeLa [18] = experiment: Inhibition of YAP/TAZ-TEAD interaction in human HeLa cells assessed as reduction in Cyr61 mRNA expression at 10 uM measured after 24 hrs by qRT-PCR analysis; type: cell-based
SH-SY5Y [19] = experiment: Effect on Cyr61 protein expression in human SH-SY5Y cells lacking YAP/TAZ expression at 10 uM measured after 48 hrs by western blot analysis; type: functional, cell-based
MDA-MB-231 [20] = experiment: Inhibition of YAP/TAZ-TEAD interaction in human MDA-MB-231 cells assessed as reduction in Survivin protein expression at 10 uM measured after 48 hrs by western blot analysis; type: cell-based; how it was run: as §3
SH-SY5Y [21] = experiment: Effect on CTGF protein expression in human SH-SY5Y cells lacking YAP/TAZ expression at 10 uM measured after 48 hrs by western blot analysis; type: functional, cell-based
MDA-MB-231 [22] = experiment: Inhibition of YAP/TAZ-TEAD interaction in human MDA-MB-231 cells assessed as reduction in Cyr61 mRNA expression at 10 uM measured after 24 hrs by qRT-PCR analysis; type: cell-based; how it was run: as §2
HeLa [23] = experiment: Inhibition of YAP/TAZ-TEAD interaction in human HeLa cells assessed as reduction in AXL mRNA expression at 10 uM measured after 24 hrs by qRT-PCR analysis; type: cell-based
MDA-MB-231 [24] = experiment: Inhibition of YAP/TAZ-TEAD interaction in human MDA-MB-231 cells assessed as reduction in Cyr61 protein expression at 10 uM measured after 48 hrs by western blot analysis; type: cell-based; how it was run: as §3
SH-SY5Y [25] = experiment: Effect on Cyr61 mRNA expression in human SH-SY5Y cells lacking YAP/TAZ expression at 10 uM measured after 24 hrs by qRT-PCR analysis; type: functional, cell-based
SH-SY5Y [26] = experiment: Effect on CTGF mRNA expression in human SH-SY5Y cells lacking YAP/TAZ expression at 10 uM measured after 24 hrs by qRT-PCR analysis; type: functional, cell-based
HeLa [27] = experiment: Inhibition of YAP/TAZ-TEAD interaction in human HeLa cells assessed as reduction in CTGF protein expression at 10 uM measured after 48 hrs by western blot analysis; type: cell-based
MDA-MB-231 [28] = experiment: Inhibition of YAP/TAZ-TEAD interaction in human MDA-MB-231 cells assessed as reduction in CTGF protein expression at 10 uM measured after 48 hrs by western blot analysis; type: cell-based; how it was run: as §3

T1 sequence (Q15562 whole entry, the tested form may be a part): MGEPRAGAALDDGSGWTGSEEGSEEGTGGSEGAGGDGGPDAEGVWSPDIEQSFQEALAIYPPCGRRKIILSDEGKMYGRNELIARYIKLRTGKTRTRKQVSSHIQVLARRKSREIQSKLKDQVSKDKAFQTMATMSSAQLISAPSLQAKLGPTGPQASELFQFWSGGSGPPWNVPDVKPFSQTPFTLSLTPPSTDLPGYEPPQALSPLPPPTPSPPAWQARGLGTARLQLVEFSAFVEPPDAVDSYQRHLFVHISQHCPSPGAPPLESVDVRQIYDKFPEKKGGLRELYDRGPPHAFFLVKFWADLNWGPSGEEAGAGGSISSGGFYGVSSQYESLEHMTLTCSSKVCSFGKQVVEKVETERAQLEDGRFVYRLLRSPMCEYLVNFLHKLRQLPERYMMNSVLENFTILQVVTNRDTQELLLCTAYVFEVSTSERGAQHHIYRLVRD

- Kd [1]: 4.6 µM
SMILES: O=C(O)CCCn1cc(C(=O)NCc2ccccc2)c(-c2ccc(Cl)c(Cl)c2)n1
- inhibition (HEK293T): inactive

SMILES: CCOC(=O)c1cn(CCCN)nc1-c1ccc(Cl)c(Cl)c1
- inhibition (HEK293T): Active

SMILES: NCCCn1cc(C(=O)NCc2ccccc2)c(-c2ccc(Cl)c(Cl)c2)n1
- Activity (HEK-293T): Toxic

SMILES: NCCCCn1cc(C(=O)NCc2ccccc2)c(-c2ccc(Cl)c(Cl)c2)n1
- Activity (HEK-293T): Toxic

- EC50 [2]: 5.9 µM
SMILES: O=C(CCl)c1ccccc1Nc1cccc(C(F)(F)F)c1

- Tm [3]: 50.3 °C
SMILES: O=C(O)c1cccnc1Nc1cccc(C(F)(F)F)c1

SMILES: O=C(O)CCCn1cc(C(=O)NCCc2ccccc2)c(-c2ccc(Cl)c(Cl)c2)n1
- inhibition (HEK293T): inactive

SMILES: NCCCn1cc(C(=O)NCCc2ccccc2)c(-c2ccc(Cl)c(Cl)c2)n1
- Activity (HEK-293T): Toxic

- IC50 [4]: 1.7 µM
SMILES: COc1ccc2c(c1)/C(=N/NC(=O)c1nnn(-c3ccccc3N)c1-c1ccc(Cl)c(Cl)c1)C(=O)N2

- IC50 [4]: 6.5 µM
SMILES: Nc1nonc1-n1nnc(C(=O)N/N=C2\C(=O)Nc3ccccc32)c1-c1ccc(Cl)c(Cl)c1

SMILES: O=C(O)CCn1cc(C(=O)NCc2ccccc2)c(-c2ccc(Cl)c(Cl)c2)n1
- inhibition (HEK293T): inactive

SMILES: NCCn1cc(C(=O)NCc2ccccc2)c(-c2ccc(Cl)c(Cl)c2)n1
- Activity (HEK-293T): Toxic

- Kd [1]: 5.1 µM
SMILES: O=C(O)CCn1cc(C(=O)NCCc2ccccc2)c(-c2ccc(Cl)c(Cl)c2)n1
- inhibition (HEK293T): inactive

SMILES: NCCCCn1cc(C(=O)NCCc2ccccc2)c(-c2ccc(Cl)c(Cl)c2)n1
- Activity (HEK-293T): Toxic

- IC50 [10]: 4.5 µM
- Kd [1]: 35 µM
SMILES: CCOC(=O)c1cn(CCCCN)nc1-c1ccc(Cl)c(Cl)c1
- inhibition (MDA-MB-231 [5]): Active
- inhibition (HeLa [6]): Active
- Activity (SH-SY5Y [7]): inactive
- inhibition (MDA-MB-231 [8]): Active
- Activity (SH-SY5Y [9]): inactive
- inhibition (MDA-MB-231 [11]): Active
- inhibition (HeLa [12]): Active
- Activity (SH-SY5Y [13]): inactive
- inhibition at 10 µM (MDA-MB-231 [14]): 60%
- inhibition at 5 µM (MDA-MB-231 [15]): 40%
- inhibition (HEK293T): Active
- inhibition (HeLa [16]): Active
- inhibition (HeLa [17]): Active
- inhibition (HeLa [18]): Active
- Activity (SH-SY5Y [19]): inactive
- inhibition (MDA-MB-231 [20]): Active
- Activity (SH-SY5Y [21]): inactive
- inhibition (MDA-MB-231 [22]): Active
- inhibition (HeLa [23]): Active
- inhibition (MDA-MB-231 [24]): Active
- Activity (SH-SY5Y [25]): inactive
- Activity (SH-SY5Y [26]): inactive
- inhibition (HeLa [27]): Active
- inhibition (MDA-MB-231 [28]): Active
